Test results: PMC9948202 (ACS Omega, 2023)

What was measured:
[1] = molecular target: NTS2 (Homo sapiens, UniProt O95665); assay: Calcium imaging assay; type: cell-based
In short: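 HT-29 cells grown overnight on glass slides (5 × 10^5 cells, 37 °C, 5% CO2), loaded 30 min in the dark with 100 μM fluo-8 AM, 0.4% pluronic acid and 2.5 mM probenecid in RPMI. Perfused with bicarbonate-glucose buffer (95% O2/5% CO2, pH 7.4, room temperature), washed 10 min. Test compound 10–11 to 10–5 M by rapid perfusion; levocabastine as positive control. Ex 490/Em 514 nm; ΔF/F (%) vs baseline, normalized to levocabastine stimulation; twice in duplicate, 20 cells analysed.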

[2] = tested on: hNTS2; conditions: cited from earlier work
[3] = molecular target: hNTS1; conditions: read-out: Ki toward hNTS1; cited from earlier work
[4] = tested on: NTS1; conditions: cited from earlier work

Chain of NTS2 (O95665 whole entry, the tested form may be a part): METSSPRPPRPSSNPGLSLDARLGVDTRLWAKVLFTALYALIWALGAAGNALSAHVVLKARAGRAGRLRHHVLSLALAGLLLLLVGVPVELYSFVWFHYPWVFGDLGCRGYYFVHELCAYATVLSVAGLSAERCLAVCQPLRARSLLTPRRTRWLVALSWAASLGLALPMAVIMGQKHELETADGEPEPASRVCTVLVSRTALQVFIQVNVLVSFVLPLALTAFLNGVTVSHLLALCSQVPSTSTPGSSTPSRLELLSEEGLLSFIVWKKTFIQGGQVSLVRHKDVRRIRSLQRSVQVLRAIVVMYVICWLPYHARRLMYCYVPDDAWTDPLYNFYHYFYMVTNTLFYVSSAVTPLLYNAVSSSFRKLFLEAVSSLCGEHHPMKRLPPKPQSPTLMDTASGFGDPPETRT

Compound | EC50 [1] [nM] | selectivity index hNTS1/hNTS2 [2] | Ki ([2]; read-out: Ki toward hNTS2) [nM] | Ki [3] [nM] | hypothermic effect [4]
C[C@@H]1CN([C@H]2CC[C@](C#N)(c3ccc(F)cc3)CC2)CC[C@]1(C(=O)O)c1ccccc1 [levocabastine] | 118 | – | – | – | –
H-Lys-Lys-Pro-(D)Trp-Ile-TMSAla-OH [JMV 5504] | – | 423 | 8.5 | 3600 | no hypothermic effect
